The record followed here is PMC3224553 (Bioorganic & medicinal chemistry letters, 2011).

A short description of series [1]: Caco-2 permeability. The note with it: human, Caco-2, Caco-2 Permeability Efflux Ratio. In kind it is in vitro ADME. Background: Passage across Caco-2 layers is used to estimate intestinal permeability.
Series [2] relates to Caco-2. The series can be described thus: Caco-2 permeability. Type of series: in vitro ADME.
Series [3] has as its target hPK M2 (Homo sapiens, UniProt P14618). The series can be described thus: luminescent pyruvate kinase-luciferase coupled assay. Type of series: biochemical. The note with it: for AC50: hPK M2 AC50, average from three separate experiments. In a few lines:
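Human PKM2 activity is read by luminescence in a pyruvate kinase–luciferase coupled format. AC50 values are the average of three separate experiments. Maximum response is the % activation at 57 μM of test compound, normalized as described in the supporting information.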

The nature of series [4]: in vitro microsomal stability, human liver microsomes. In kind it is in vitro ADME. In general terms: Microsomes from liver hold many membrane-bound enzymes, among them those of drug oxidation.
The nature of series [5]: in vitro microsomal stability, mouse liver microsomes. In kind it is in vitro ADME.

Sequence of hPK M2 (P14618 whole entry): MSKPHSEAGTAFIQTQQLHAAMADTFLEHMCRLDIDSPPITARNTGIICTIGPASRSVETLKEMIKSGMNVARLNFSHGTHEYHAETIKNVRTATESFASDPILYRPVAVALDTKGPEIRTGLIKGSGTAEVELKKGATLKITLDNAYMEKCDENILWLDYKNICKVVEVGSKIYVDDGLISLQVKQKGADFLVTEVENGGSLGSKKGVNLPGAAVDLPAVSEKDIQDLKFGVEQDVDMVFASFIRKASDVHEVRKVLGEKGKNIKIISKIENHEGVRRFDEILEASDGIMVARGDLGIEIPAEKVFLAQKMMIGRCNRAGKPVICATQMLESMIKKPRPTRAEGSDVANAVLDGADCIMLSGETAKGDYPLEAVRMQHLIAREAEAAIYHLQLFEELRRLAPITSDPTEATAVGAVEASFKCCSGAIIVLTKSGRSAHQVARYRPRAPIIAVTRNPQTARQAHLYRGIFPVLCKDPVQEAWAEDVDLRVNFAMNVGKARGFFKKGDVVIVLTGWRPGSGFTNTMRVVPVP

Turning to `Cc1ccc(NS(=O)(=O)c2cc3c(cc2F)NC(=O)CC3)cc1Cl` [Compound 64], in series [1], the efflux ratio (in general, a quotient of directional permeabilities that is used to spot active efflux) was at most 1. Further, in series [2], the “Caco-2 Permeability Papp (A–B)” value is on record as 6.22 10^−6, cm/s and the “Caco-2 Permeability Papp (B–A)” value is 6.24 10^−6, cm/s.

Take `Cc1ccc(NS(=O)(=O)c2ccc3ccccc3c2)cc1C` [Compound 7]: the activity in series [3] was half-maximal at 18.4 µM (AC50).

Turning to `CC(=O)Nc1ccc(S(=O)(=O)Nc2ccc(C)c(C)c2)cc1` [Compound 17], the concentration at half-maximal activity (AC50) (in general, the midpoint of the concentration-response curve, whichever way the signal moves) in series [3] worked out at 6.9 µM.

`Cc1ccc(NS(=O)(=O)c2ccc3c(c2)CCC(C)(C)O3)cc1C` [Compound 10] returned an AC50 in series [3] of 10 µM.

In the case of `Cc1ccc(NS(=O)(=O)c2cc(N[C@@H](C)CO)cc3c2NC(=O)CC3)cc1Cl` [Compound 77b], the “PKM2 activation, result in words” value in series [3] was “inactive”.

`Cc1ccc(NS(=O)(=O)c2ccc3c(c2)CC(=O)N3)cc1C` [Compound 15] showed a concentration at half-maximal activity (AC50) in series [3] of 8.3 µM.

In the case of `Cc1ccc(NS(=O)(=O)c2cc(N[C@@H](C)CO)cc3c2NC(=O)CC3)cc1C` [Compound 76b], the “PKM2 activation, result in words” value in series [3] is “inactive”.

On to `COc1ccc(S(=O)(=O)Nc2ccc(C)c(C)c2)cc1` [Compound 9], for which the AC50 in series [3] came out at 17.3 µM.

`Cc1ccc(NS(=O)(=O)c2cccc(Cl)c2)cc1C` [Compound 8]: the activity in series [3] was half-maximal at 18.3 µM (AC50).

Turning to `Cc1ccc(NS(=O)(=O)c2ccc3c(c2)NC(=O)CO3)cc1C` [Compound 11], the activity in series [3] was half-maximal at 13.4 µM (AC50).

The compound `Cc1ccc(NS(=O)(=O)c2ccc3[nH]c(=O)[nH]c3c2)cc1C` [Compound 12] yielded an AC50 in series [3] of over 20 µM.

Take `Cc1ccc(NS(=O)(=O)c2cc3c(cc2N2CCC(N(C)C)C2)NC(=O)CC3)cc1C` (stereo not shown) [Compound 56]: in series [3], the “PKM2 activation, result in words” value is listed as “loss of activity”.

As to `Cc1ccc(NS(=O)(=O)c2cc(Br)cc3c2NC(=O)CC3)cc1C` [Compound 74b], the “PKM2 activation, result in words” value in series [3] is “no activity”.

`Cc1ccc(NS(=O)(=O)c2cc3c(cc2N(C)C)NC(=O)CC3)cc1C` [Compound 52]: the half-life in series [4] and in series [5] was under 25 min throughout. Also, the “PKM2 activation, result in words” value in series [3] is recorded as “retained activity”.

As for `Cc1ccc(NS(=O)(=O)c2ccc3c(c2)oc(=O)n3C)cc1C` [Compound 18], the AC50 in series [3] came out at 4.3 µM. This counts as single-digit micromolar.

`O=C1CCc2cc(S(=O)(=O)Nc3ccc(F)c(Cl)c3)c(F)cc2N1` [Compound 66]: the efflux ratio in series [1] is at most 1. For the same compound, in series [2], the “Caco-2 Permeability Papp (A–B)” value is recorded as 9.38 10^−6, cm/s and the “Caco-2 Permeability Papp (B–A)” value is reported as 7.91 10^−6, cm/s.

In series [3], `Cc1ccc(NS(=O)(=O)c2ccc(F)cc2)cc1C` [Compound 6] yielded an AC50 of over 20 µM.

Take `Cc1ccc(NS(=O)(=O)c2cc(Br)cc3c2NC(=O)CC3)cc1Cl` [Compound 75b]: the “PKM2 activation, result in words” value in series [3] is recorded as “no activity”.

For the compound `Cc1ccc(NS(=O)(=O)c2ccc3c(c2)CCC(=O)N3)cc1C` [Compound 3], the half-life (commonly how long it takes for the measured level to halve) in series [4] was under 20 min. The half-life in series [5] is under 20 min. For the same compound, the efflux ratio in series [1] is under 1. In addition, in series [2], the “Caco-2 Permeability Papp (A–B)” value is on record as 14.9 10^−6, cm/s and the “Caco-2 Permeability Papp (B–A)” value was 12.21 10^−6, cm/s.

In series [3], `Cc1ccc(NS(=O)(=O)c2ccc3c(c2)N(C)CCO3)cc1C` [Compound 19] registered an AC50 of 6 µM.

In turn, `CC(=O)Nc1cccc(S(=O)(=O)Nc2ccc(C)c(C)c2)c1` [Compound 13] registered an AC50 in series [3] of 13.1 µM.

In the case of `Cc1ccc(NS(=O)(=O)c2cccc(C(=O)O)c2)cc1C` [Compound 5], in series [3], the AC50 was over 20 µM.

`CC(=O)N1CCc2cc(S(=O)(=O)Nc3ccc(C)c(C)c3)ccc21` [Compound 22]: half-maximal activity in series [3] (AC50) was put at 1.5 µM.

The compound `Cc1ccc(NS(=O)(=O)c2ccc(N3CCCC3=O)cc2)cc1C` [Compound 20] displayed an AC50 in series [3] of 0.94 µM.

For the compound `Cc1ccc(NS(=O)(=O)c2cc3c(cc2N[C@@H](C)CO)NC(=O)CC3)cc1Cl` [Compound 68], in series [2], the “Caco-2 Permeability Papp (A–B)” value was 1.13 10^−6, cm/s and the “Caco-2 Permeability Papp (B–A)” value was 11.9 10^−6, cm/s.

In the case of `Cc1ccc(NS(=O)(=O)c2ccc3c(c2)CC(=O)N3C)cc1C` [Compound 21], the activity in series [3] was half-maximal at 2.3 µM (AC50).

In turn, `Cc1ccc(NS(=O)(=O)c2ccc3c(c2)CCCC(=O)N3)cc1C` [Compound 16] gave an AC50 in series [3] of 7.1 µM.

As for `Cc1ccc(NS(=O)(=O)c2cc3c(cc2N[C@@H](C)CO)NC(=O)CC3)cc1C` [Compound 63], the “fold more potent than its enantiomer” value in series [3] ((S)- vs (R)-alaninol derivative) stood at 4 fold.

For `C[C@@H](CO)Nc1cc2c(cc1S(=O)(=O)Nc1ccc(F)c(Cl)c1)CCC(=O)N2` [Compound 69], in series [2], the “Caco-2 Permeability Papp (A–B)” value was 1.61 10^−6, cm/s and the “Caco-2 Permeability Papp (B–A)” value is 17.52 10^−6, cm/s.

Take `Cc1ccc(NS(=O)(=O)c2cc3c(cc2N2CCCCC2)NC(=O)CC3)cc1C` [Compound 57]: the “PKM2 activation, result in words” value in series [3] is “loss of activity”.

In the case of `CNc1cc2c(cc1S(=O)(=O)Nc1ccc(C)c(C)c1)CCC(=O)N2` [Compound 54], the half-life in series [4] and in series [5] was under 25 min in each case. Besides, in series [3], the “PKM2 activation, result in words” value is “retained activity”.

Regarding `CC(=O)N1CCCc2cc(S(=O)(=O)Nc3ccc(C)c(C)c3)ccc21` [Compound 14], the AC50 in series [3] came to 9 µM.
